Compound activity (PubChem)
NF-kB expr up: activators of NF-kB expression in neurons, primary screen, cell-based, HTS; human neuronal cells, NF-kB reporter expression; stronger effect = higher value; 190,000 tested, 1.6% active; fold change at 12.5 µM; in the data active = fold change above about 3.3
FLuc act counter: FLuc activators, initial screening, artefact control for FLuc-dependent activation tests, biochemical, ATPlite luminescence. activation factor at 10 µM. AID 1027, 2008. Luciferin 4-monooxygenase (Photinus pyralis), P08659. ATPlite luciferase biochemical, 10 min; 0 = ATP-free wells, 1 = DMSO control. 200,000 tested, under 10 active;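 active = luciferase activation factor, scaled between plate controls, of at least 2 with compound at 10 µM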
Target sequence (P08659 whole entry, looked up): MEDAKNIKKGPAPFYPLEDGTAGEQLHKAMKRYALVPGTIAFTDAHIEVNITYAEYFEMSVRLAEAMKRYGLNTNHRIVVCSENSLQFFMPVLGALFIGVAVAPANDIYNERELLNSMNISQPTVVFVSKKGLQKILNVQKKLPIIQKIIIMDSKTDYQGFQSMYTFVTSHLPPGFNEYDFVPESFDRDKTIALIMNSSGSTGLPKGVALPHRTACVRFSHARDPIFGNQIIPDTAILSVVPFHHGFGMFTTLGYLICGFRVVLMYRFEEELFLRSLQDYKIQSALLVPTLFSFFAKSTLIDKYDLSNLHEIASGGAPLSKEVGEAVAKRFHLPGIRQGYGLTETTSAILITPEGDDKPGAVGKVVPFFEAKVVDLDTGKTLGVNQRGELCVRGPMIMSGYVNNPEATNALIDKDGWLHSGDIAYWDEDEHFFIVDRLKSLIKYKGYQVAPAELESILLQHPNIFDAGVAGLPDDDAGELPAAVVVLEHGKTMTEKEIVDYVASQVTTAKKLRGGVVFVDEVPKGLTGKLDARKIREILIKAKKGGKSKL
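Material: luciferase plus luciferin reagent, cell-free. Medium: PBS buffer for ATP. Also added: ATP substrate, dispensed from a 10.24 µM working solution in PBS. Doses: test compounds dosed from 2 mM stocks in 100% DMSO. Incubation: 10 min post-reagent at room temperature. Technique: light output (luminescence). Read-out basis: luminescence gain marking luciferase activators.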
Rad51 HR inh: human RAD51 strand exchange inhibitors, primary screen, biochemical, fluorescence | AID 1385, 2008 | hRad51 DNA strand exchange, fluorescence dequenching | inhibition, % at 10 µM | 200,000 tested, 0.085% active | DNA repair protein RAD51 homolog 1 (Homo sapiens), Q06609;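 active = inhibition above 40% at the single screening dose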;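 note: 0% = DMSO control wells and 100% = blanks with heterologous ssDNA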
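Test system – preformed human Rad51 ssDNA filaments · Reagent – Donor/quencher-labelled 47-bp dsDNA substrate · Incubation – 37 °C 15-min filament assembly, 30-min compound preincubation, 15-min exchange · Signal – FRET fluorescence dequenching, excitation 485 nm, emission 520 nm · Read-out – percent inhibition from fluorescence, normalised to plate control and blank means · Benchmarks – plate control and blank wells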
APP 5'UTR act: activators of APP 5'UTR luciferase reporter, primary screen, SH-SY5Y cells | SH-SY5Y APP 5'UTR luciferase reporter, luminescence; zero percent = DMSO vehicle wells | activation, % at 2 µM | 190,000 tested, 1% active | AID 1276, 2008;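 active = activation above a set limit, based on mean plus 3 SD of controls, cut at about 140% in these data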
FLuc inh counter: firefly luciferase enzyme inhibitors, primary screen, artefact control for luciferase-based inhibitor screens, biochemical, luminescence, ATPLite. Luciferin 4-monooxygenase (Photinus pyralis), P08659. 10 min. inhibition, % at 10 µM. 200,000 tested, 1.5% active;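 active = inhibition above about 50% when tested at 10 µM, limit read from the data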
STAT1 activator: STAT1 signaling activators, primary screen, cell-based, HTS, luciferase reporter; activation (% of control), % at 5.5 µM; NIH 3T3 STAT1-luciferase reporter, IFN-gamma, luminescence; 100% = IFN-gamma alone, no compound; 200,000 tested, 2.6% active;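 active = activation above the screen-wide mean activation plus 3 SD, cut at about 130% in these data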;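 note: raw ratio to IFN-gamma control signal so 100% means no change and 0% no light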
The depositor's hits bear a star; nt = no result shown. Hits are enriched below; roughly 3.9% of the tested compounds scored in any of these assays.

SMILES | NF-kB expr up | FLuc act counter | Rad51 HR inh | APP 5'UTR act | FLuc inh counter | STAT1 activator
Cc1nc2ccc(NC(=O)Cc3cccs3)cc2s1 | 2.5 | 0.6 | -2 | 63 | 38 | 136*
CC(C)(C)NC(=O)CN(C(=O)C(=O)Nc1ccc2c(c1)OCCO2)C(C)(C)C | 1.2 | 1 | 10 | 17 | -4 | 96
CNC(=O)Nc1cccc2cccnc12 | nt | nt | -10 | nt | nt | nt
Cc1c(C(=O)NCc2ccoc2)oc2ccc3c(c12)C(=O)CC(C)(C)O3 | 3.9* | 0.5 | nt | 120 | 46 | 146*
N#C/C(=C/c1ccc(-c2cc(C(=O)O)cc(C(=O)O)c2)o1)c1nc2ccccc2s1 | 1.1 | 0.7 | -234 | -3 | 32 | 97
Fc1ccc(-n2nnc(-c3cccnc3)n2)cc1 | 2.1 | 0.8 | 10 | 24 | 15 | 149*
c1ccc(-c2noc(-c3ccco3)n2)nc1 | 2.1 | 0.8 | -5 | 192* | 23 | 137*
Cc1cc(C(=O)CSc2nnc(N)s2)c(C)n1Cc1cccs1 | 2.7 | 0.1 | -6 | 136* | 91* | 111
Oc1c(N=Nc2ccccn2)ccc2ccccc12 | 3.6* | 0.1 | -6 | -82 | 91* | 106
CCOc1cc(/C=N\Nc2ncc(F)c(N3CCOCC3)n2)ccc1Oc1nc(Cl)ncc1F | nt | nt | 14 | nt | nt | nt
Cc1ccc(NC(=O)c2ccc(N3C(=O)C4CC=C(Cl)CC4C3=O)cc2)cc1 (centres undefined) | 0.96 | 1 | 5 | nt | -4 | 99
CC(=O)c1sc(NC(=O)c2ccc(F)cc2)nc1-c1ccccc1 | 1.7 | 1 | 3 | 72 | 4 | 122
CCC(CC)c1nnc(NC(=O)CCNC(=O)c2ccccc2Cl)s1 | 1.1 | 1.1 | 4 | -4 | -6 | 99
C/C(=N\NC(=O)c1cc(Br)ccc1O)c1cccs1 | 2.9 | 0.4 | 5 | 59 | 65* | 100
O=C(COc1ccc(Br)cc1Cl)NC1CCCCC1 | 3.5* | 0.8 | nt | 77 | 16 | 138*
Cc1oc(-c2cccc3ccccc23)nc1CN1CCC[C@H]1CO | 0.98 | 1.1 | 0 | 21 | -7 | 103
COc1ccc(OCC(=O)Nc2nc3ccccc3[nH]2)cc1 | 2.2 | 0.3 | -8 | 50 | 68* | 106
COc1ccc(/C=N/NC(=O)c2ccncc2)cc1Cn1nc([N+](=O)[O-])c(Br)c1C | 1.2 | 1.1 | 19 | 9 | -6 | 97
O=C(Nc1ccc2c(c1)OCCO2)c1oc2ccccc2c1NC(=O)C1CC1 | 1.2 | 1 | -5 | -6 | 2 | 111
CCCn1nnc(NC(=O)c2cccc(OCC)c2)n1 | 2.1 | 0.9 | -4 | 52 | 10 | 124
COc1ccc(C)cc1NC(=O)COC(=O)c1ccc([N+](=O)[O-])o1 | 1.3 | 1.1 | -28 | 2 | -5 | 102
Cc1cc(/C=C(\C#N)C(=O)Nc2ccccc2)c(C)n1-c1cccnc1 | 1.5 | 0.5 | -6 | 83 | 51* | 133*
CCC(=O)N(CCC(c1ccc(C)cc1)c1ccco1)Cc1ccco1 (centres undefined) | nt | nt | 0 | nt | nt | nt
COc1ccc(C(=O)Nc2scc(-c3ccc(Cl)cc3Cl)c2C(N)=O)cc1 | 1.1 | 1 | -7 | 80 | 4 | 148*
COC(=O)c1ccc2nc(NC(=O)C(C)(C)C)sc2c1 | 1.1 | 0 | -4 | 108 | 95* | 31
CCCc1ccc(OCC(=O)O)cc1 | 1.2 | 1 | 5 | 0 | 0 | 102
O=[N+]([O-])c1ccc2nc(-c3ccc(OC(F)F)cc3)cn2c1 | 3.5* | 0.8 | -9 | 82 | 24 | 120
COc1ccc(Oc2ccc(/C=C/C(=O)c3ccc(O)cc3)cc2[N+](=O)[O-])cc1 | 5* | 1 | nt | -25 | -2 | 101
Cc1ccc(OCC(=O)NC2CCCC2)c(C)c1 | 1.9 | 1 | 1 | 19 | 1 | 119
c1ccc(-n2ncc3c(NCC4CCCO4)ncnc32)cc1 (centres undefined) | 2.2 | 0.7 | 5 | 60 | 27 | 129*
